The source made the active and inactive calls. No cut-off for these calls is given here.
Legend:
[1] = system: Human immunodeficiency virus 1; experiment: In vitro integration activity provided by preintegration complexes isolated from HIV-infected cells; format: functional
In short: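 Preintegration complexes were made with biologically inactivated HIV-based vectors and isolated from infected cells. They integrate their endogenously synthesized viral cDNA into an added target DNA, read out by microtiter plate assay over a range of compound concentrations.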

[2] = HeLa cell cytotoxicity by MTT cytotoxicity assay; format: cell-based; details: human, HeLa cells; read-out: LD50 (the source's name)
In short: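 HeLa cells in culture exposed to a range of compound concentrations; viability read by MTT assay.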

[3] = system: Molluscum contagiosum virus; experiment: DNA relaxation activity tested by the inhibition of the type 1B topoisomerase of molluscum contagiosum virus (MCV)at a concentration of 500 uM; NA is Not Active.; format: functional, organism-based
In short: (§1)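 MCV type 1B topoisomerase counterscreen reading DNA relaxation, with products analysed on gels.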

[4] = system: Molluscum contagiosum virus; experiment: DNA cleavage and religation activity tested by the inhibition of the type 1B topoisomerase of molluscum contagiosum virus (MCV)at a concentration of 200 uM; NA is Not Active.; format: functional
In short: (§2)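 MCV type 1B topoisomerase counterscreen in microtiter plate format, reading DNA cleavage and religation; compounds tested up to 200 uM.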

[5] = biological target: T1, Topoiomerase 1B (Molluscum contagiosum virus subtype 1) (UniProt Q98254); experiment: (§3) DNA cleavage and religation activity as inhibition of type 1B topoisomerase of molluscum contagiosum virus (MCV); format: functional
T1 sequence (whole entry): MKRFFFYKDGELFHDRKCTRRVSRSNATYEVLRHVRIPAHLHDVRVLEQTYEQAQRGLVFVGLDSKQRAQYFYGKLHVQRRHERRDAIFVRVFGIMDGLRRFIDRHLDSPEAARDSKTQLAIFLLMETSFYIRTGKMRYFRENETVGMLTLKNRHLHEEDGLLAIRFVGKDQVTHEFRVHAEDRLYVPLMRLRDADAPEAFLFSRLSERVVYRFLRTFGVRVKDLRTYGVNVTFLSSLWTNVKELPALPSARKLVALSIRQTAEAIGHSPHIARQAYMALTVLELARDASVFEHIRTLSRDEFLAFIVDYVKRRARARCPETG
In short: (§4)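 Type 1B topoisomerase of molluscum contagiosum virus tested as a counterscreen in a microtiter plate format that reads out DNA cleavage and religation.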

[6] = system: Molluscum contagiosum virus; experiment: DNA relaxation activity tested by the inhibition of the Type 1B topoisomerase of molluscum contagiosum virus (MCV); format: functional
In short: (§5)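 Type 1B topoisomerase of molluscum contagiosum virus tested as a counterscreen. Supercoiled DNA relaxation was analysed on gels.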

[7] = system: Integrase (Human immunodeficiency virus 1); experiment: Inhibition of 3'-processing (TC) in the presence of Mn2+ in vitro
[8] = system: Integrase (Human immunodeficiency virus 1); experiment: Inhibition of strand -transfer (ST) activity in the presence of Mn2+
[9] = system: Integrase (Human immunodeficiency virus 1); experiment: Tested in vitro against strand -transfer (ST) activity in the presence of Mg2+ as the cationic cofactor
[10] = system: Molluscum contagiosum virus; experiment: DNA cleavage and religation activity tested by the inhibition of the type 1B topoisomerase of molluscum contagiosum virus (MCV) at a concentration of 200 uM; NA is Not Active.; format: functional; in short: as §2
[11] = system: Molluscum contagiosum virus; experiment: DNA relaxation activity tested by the inhibition of the type 1B topoisomerase of molluscum contagiosum virus (MCV) at a concentration of 200 uM; NA is Not Active.; format: functional; in short: as §1
[12] = system: Integrase (Human immunodeficiency virus 1); experiment: Compound was tested in vitro against strand -transfer (ST) activity in the presence of Mg2+ as the cationic cofactor at a concentration of 200 uM; NA is Not Active.
Topoiomerase 1B = biological target: T2, Topoiomerase 1B (Molluscum contagiosum virus subtype 1, UniProt Q98254); experiment: as §3; format: functional; in short: as §4
T2 sequence (Q98254 whole entry): T1 sequence (whole entry)

[13] = system: Integrase (Human immunodeficiency virus 1); experiment: Compound was tested in vitro against 3'-processing (TC) in the presence of Mn2+ at a concentration of 200 uM; Na is Not Active.
[14] = system: Integrase (Human immunodeficiency virus 1); experiment: Compound was tested in vitro against strand -transfer (ST) activity in the presence of Mn2+ at a concentration of 200 uM; NA is Not Active.
[15] = system: Molluscum contagiosum virus; experiment: DNA relaxation activity tested by the inhibition of the type 1B topoisomerase of molluscum contagiosum virus (MCV)at a concentration of 200 uM; NA is Not Active.; format: functional, organism-based; in short: as §5
[16] = system: Integrase (Human immunodeficiency virus 1); experiment: Compound was tested in vitro against 3''-processing (TC) in the presence of Mn2+ at a concentration of 200 uM; NA is Not Active.

| SMILES | IC50 [1] | CC50 [2] | inhibition [5] | inhibition [6] | other results |
| --- | --- | --- | --- | --- | --- |
| CC1(C)CC2(CC(C)(C)c3ccc(O)cc32)c2cc(O)ccc21 | > 80 µM | < 20 µM |  |  | NA [3]: inactive; NA [4]: inactive |
| CC1(C)CC2(CC(C)(C)c3cc(O)c(O)cc32)c2cc(O)c(O)cc21 | > 80 µM | 65 µM | inactive | inactive |  |
| CC1(C)CC2(CC(C)(C)c3cc(C=O)c(O)cc32)c2cc(O)c(C=O)cc21 | > 80 µM | 4 µM | inactive |  |  |
| CC1(C)CC2(CC(C)(C)c3cc(S(=O)(=O)O)c(O)cc32)c2cc(O)c(S(=O)(=O)O)cc21 | > 80 µM | > 600 µM | inactive | inactive | inhibition [7]: inactive; inhibition [8]: inactive |
| CC1(C)CC2(CC(C)(C)c3ccc(O)c(N)c32)c2cc(O)c(N)cc21 (stereo not drawn) | > 80 µM | 3 µM | inactive | inactive | inhibition [7]: inactive; inhibition [8]: inactive; inhibition [9]: inactive |
| CC1(C)CC2(CC(C)(C)c3cc(I)c(O)cc32)c2cc(O)c(I)cc21 | > 80 µM | < 20 µM |  |  | Inhibition of DNA cleavage and religation [10]: inactive; Inhibition of DNA relaxation [11]: inactive; NA [12]: inactive |
| CC1(C)CC2(CC(C)(C)c3cc(Br)c(O)cc32)c2cc(O)c(Br)cc21 | > 80 µM | 4 µM |  |  | Inhibition of DNA cleavage and religation [10]: inactive; Inhibition of DNA relaxation [11]: inactive; NA [12]: inactive |
| CC1(C)CC2(CC(C)(C)c3cc([N+](=O)[O-])c(O)cc32)c2cc(O)c([N+](=O)[O-])cc21 | > 80 µM | 198 µM | inactive | inactive | inhibition [7]: inactive; inhibition [8]: inactive; inhibition [9]: inactive |
| CC1(C)CC2(CC(C)(C)c3c(Br)c(OS(=O)(=O)O)c(OS(=O)(=O)O)c(Br)c32)c2c(Br)c(OS(=O)(=O)O)c(OS(=O)(=O)O)c(Br)c21 | > 80 µM | 207 µM |  |  | IC50 (Topoiomerase 1B): 75 µM |
| CC1(C)CC2(CC(C)(C)c3ccc(OS(=O)(=O)O)cc32)c2cc(OS(=O)(=O)O)ccc21 | > 80 µM | > 400 µM | inactive |  |  |
| CC1(C)CC2(CC(C)(C)c3cc(Br)c(OS(=O)(=O)O)cc32)c2cc(OS(=O)(=O)O)c(Br)cc21 | > 80 µM | 50 µM | inactive |  | inhibition [7]: inactive; inhibition [8]: inactive; inhibition [9]: inactive |
| CC1(C)CC2(CC(C)(C)c3ccc(O)c([N+](=O)[O-])c32)c2cc(O)c([N+](=O)[O-])cc21 (stereo not drawn) | > 80 µM | 41 µM | inactive | inactive |  |
| CC1(C)CC2(CC(C)(C)c3cc(OS(=O)(=O)O)c(OS(=O)(=O)O)cc32)c2cc(OS(=O)(=O)O)c(OS(=O)(=O)O)cc21 | > 80 µM | 134 µM | inactive |  | IC50 [6]: 123 µM |
| CC1(C)CC2(CC(C)(C)c3cc(N)c(O)cc32)c2cc(O)c(N)cc21 | > 80 µM | 47 µM | inactive | inactive | inhibition [7]: inactive; inhibition [8]: inactive |
| CC1(C)CC2(CC(C)(C)c3cc([N+](=O)[O-])c(O)c([N+](=O)[O-])c32)c2cc(O)c([N+](=O)[O-])cc21 (stereo not drawn) | > 80 µM | 41 µM | inactive |  | IC50 [6]: 200 µM |
| Cc1cc2c(cc1O)C1(CC2(C)C)CC(C)(C)c2cc(C)c(O)cc21 | > 80 µM | 10 µM |  |  | Inhibition of DNA cleavage and religation [10]: inactive; Inhibition of DNA relaxation [11]: inactive; NA [13]: inactive; NA [14]: inactive; NA [12]: inactive |
| CC1(C)CC2(CC(C)(C)c3c(Br)c(O)c(O)c(Br)c32)c2c(Br)c(O)c(O)c(Br)c21 | > 80 µM | 18 µM |  | inactive | IC50 (Topoiomerase 1B): 50 µM |
| CC1(C)CC2(CC(C)(C)c3cc(NC(N)=O)c(O)cc32)c2cc(O)c(NC(N)=O)cc21 | > 80 µM | 53 µM |  |  | NA [15]: inactive; NA [4]: inactive; NA [16]: inactive; NA [14]: inactive; NA [12]: inactive |
| CC1(C)CC2(CC(C)(C)c3ccc(O)c(NC(N)=O)c32)c2cc(O)c(NC(N)=O)cc21 (stereo not drawn) | > 80 µM | 60 µM |  |  | Inhibition of DNA cleavage and religation [10]: inactive; Inhibition of DNA relaxation [11]: inactive |

From ChEMBL document CHEMBL1133186, “A new class of HIV-1 integrase inhibitors: the 3,3,3', 3'-tetramethyl-1,1'-spirobi(indan)-5,5',6,6'-tetrol family” (J Med Chem, 2000)
